Measured values taken from ChEMBL document CHEMBL4414571, “Sordarin Diterpene Glycosides with an Unusual 1,3-Dioxolan-4-one Ring from the Zoanthid-Derived Fungus Curvularia hawaiiensis TA26-15” (2019).
In brackets after ≈: the same amount, converted by molar mass.

system: Candida albicans; assay: Antifungal activity against Candida albicans ATCC 10231 by NCCLS-protocol based microplate reader analysis; format: functional
Method in brief: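 Broth microdilution per NCCLS. Strains grown on potato dextrose agar; inoculum prepared from broth culture (28 °C, 48 h) and adjusted to 104 mycelial fragments/mL. Compounds from 100 μM DMSO stock were serially diluted in triplicate, spore suspension added to 200 μL final volume. Carbendazim served as positive control. Absorbance read at 492 nm after incubation; MIC calculated.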

| Structure (SMILES) | MIC [µM] |
| --- | --- |
| CO[C@@H]1[C@@H](C)O[C@@H](OC[C@@]23C[C@@H]4[C@H](C)CC[C@H]4[C@@]4(C(=O)O)C[C@@H]2C=C(C(C)C)[C@@]34C(=O)O)[C@@H](O)[C@@]12OC(=O)[C@H](CCCCCCCC(=O)O)O2 | 15 (≈ 10.6 µg/mL) |
| CC(C)C1=C[C@H]2C[C@]3(C(=O)O)[C@@H]4CC[C@@H](C)[C@H]4C[C@@]2(CO)[C@]13C(=O)O | 24 (≈ 8.36 µg/mL) |
| CC(C)C1=C[C@H]2C[C@]3(C=O)[C@@H]4CC[C@@H](C)[C@H]4C[C@@]2(CO)[C@]13C(=O)O | 18 (≈ 5.98 µg/mL) |
| COC(=O)Nc1nc2ccccc2[nH]1 [CARBENDAZIM] | 0.16 (≈ 0.0306 µg/mL) |

The remaining compounds from weak to strong by MIC, led by results:

| MIC [µM] | Structure (SMILES) |
| --- | --- |
| 13 (≈ 9.37 µg/mL) | COC(=O)CCCCCCC[C@@H]1O[C@@]2(OC1=O)[C@H](O)[C@H](OC[C@@]13C[C@@H]4[C@H](C)CC[C@H]4[C@@]4(C(=O)O)C[C@@H]1C=C(C(C)C)[C@@]34C(=O)O)O[C@H](C)[C@H]2OC |
| 12 (≈ 7.62 µg/mL) | CO[C@@H]1[C@@H](C)O[C@@H](OC[C@@]23C[C@@H]4[C@H](C)CC[C@H]4[C@@]4(C=O)C[C@@H]2C=C(C(C)C)[C@@]34C(=O)O)[C@@H](O)[C@@]12OC(=O)[C@H](CCCC(=O)O)O2 |
| 9.8 (≈ 6.36 µg/mL) | COC(=O)CCC[C@@H]1O[C@@]2(OC1=O)[C@H](O)[C@H](OC[C@@]13C[C@@H]4[C@H](C)CC[C@H]4[C@@]4(C=O)C[C@@H]1C=C(C(C)C)[C@@]34C(=O)O)O[C@H](C)[C@H]2OC |
| 8.7 (≈ 5.77 µg/mL) | CO[C@@H]1[C@@H](C)O[C@@H](OC[C@@]23C[C@@H]4[C@H](C)CC[C@H]4[C@@]4(C=O)C[C@@H]2C=C(C(C)C)[C@@]34C(=O)O)[C@@H](O)[C@@]12OC(=O)[C@H](CCCCCC(=O)O)O2 |
| 3.7 (≈ 2.56 µg/mL) | CO[C@@H]1[C@@H](C)O[C@@H](OC[C@@]23C[C@@H]4[C@H](C)CC[C@H]4[C@@]4(C=O)C[C@@H]2C=C(C(C)C)[C@@]34C(=O)O)[C@@H](O)[C@@]12OC(=O)[C@H](CCCCCCCC(=O)O)O2 |
| 2.9 (≈ 2.04 µg/mL) | COC(=O)CCCCCCC[C@@H]1O[C@@]2(OC1=O)[C@H](O)[C@H](OC[C@@]13C[C@@H]4[C@H](C)CC[C@H]4[C@@]4(C=O)C[C@@H]1C=C(C(C)C)[C@@]34C(=O)O)O[C@H](C)[C@H]2OC |
